Test results taken from ChEMBL document CHEMBL4257555, “Small molecule cores demonstrate non-competitive inhibition of lactate dehydrogenase” (Medchemcomm, 2018).

Key:
[1] = target: T1, L-lactate dehydrogenase B chain (Sus scrofa, UniProt P00336); experiment: Non-competitive inhibition of porcine heart LDH using varying levels of pyruvate as substrate and NADH as cofactor measured after 2 hrs by double reciprocal lineweaver-burk plot analysis
[2] = target: T1, L-lactate dehydrogenase B chain; experiment: Inhibition of porcine heart LDH using pyruvate as substrate and NADH as cofactor measured after 2 hrs by stopped-flow spectrometric method
Summary of the method: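 Stopped-flow assay of pig heart LDH (5 nN) with 100 μM NADH and 300 μM pyruvate in 100 mM sodium phosphate pH 7.2 at 37 °C, after 2 h inhibitor preincubation at 4 °C. A340 initial rates averaged over five shots and normalised to uninhibited activity. EC50 from a four-parameter fit with min, max, EC50 and Hill coefficient refined.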

T1 sequence (P00336 whole entry): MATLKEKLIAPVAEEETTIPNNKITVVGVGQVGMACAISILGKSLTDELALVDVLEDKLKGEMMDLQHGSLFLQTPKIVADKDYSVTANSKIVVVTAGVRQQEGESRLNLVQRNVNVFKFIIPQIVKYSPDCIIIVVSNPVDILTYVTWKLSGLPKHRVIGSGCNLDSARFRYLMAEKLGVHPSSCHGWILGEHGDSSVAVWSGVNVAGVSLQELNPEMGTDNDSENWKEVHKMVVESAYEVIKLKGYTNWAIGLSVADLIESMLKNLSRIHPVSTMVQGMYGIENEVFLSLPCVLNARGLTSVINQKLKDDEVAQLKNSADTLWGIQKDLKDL

Row | SMILES | Ki [1] [µM] | EC50 [2] [µM]
1 | NC(=O)c1cc(O)cc(O)c1 | 355 | 712
2 | CC(=O)Nc1cccc(O)c1 [METACETAMOL] | 498 | 78
